# Screening data (PubChem BioAssay)
# AP ELISA ortho: alternative complement pathway inhibitors, primary screen, biochemical, ELISA, human serum, orthogonally pooled compounds; LPS-coated ELISA, C3 deposition; tested in compound mixtures; inhibition, % at 5 µM; actives 0.08% (n = 62,000); AID 1235, 2008;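 active means inhibition above 30% in each of the two pooled mixtures holding the compound, so the lower value exceeds 30%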;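 further: 0% = serum in Mg-EGTA without compound and 100% = EDTA serum blank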
#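 Test system – human serum alternative complement pathway, C3 deposition on LPS-coated wells · Buffer or medium – diluted human serum in Mg2+-EGTA GVB++ · Compound dosing – 5 µM each compound, pools of ten, 50 µM per pool · Schedule – 1 h serum-compound exposure at 37 °C · Measured by – Anti-C3 ELISA, OD 450 nm · Read-out basis – percent inhibition of C3 deposition onto LPS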
# tolC growth inh: growth inhibitors of E. coli tolC mutant, primary screen, strain BW25113 ΔtolC::kan, 384-well; actives 2.2% (n = 65,000); growth inhibition, % at 10 µM (by protocol); OD615;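 active means growth inhibition at or above a cutoff equal to the mean over every tested compound plus 3 SD, cut at about 60% in these data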;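 further: growth measured after 20 h incubation at 37 °C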
#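 signal = optical density read at 615 nm | test system = E. coli ΔtolC::kan strain BW25113 | timing = 20 h compound exposure of bacteria at 37 °C | buffer or medium = LB medium plus 50 µg/mL kanamycin | compound dosing = 10 µM final, single dose | evaluation = % inhibition of E. coli growth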
# HePTP inh: inhibitors of human HePTP phosphatase, primary screen, biochemical, absorbance, leukemia target; actives 0.64% (n = 110,000); AID 521, 2006; recombinant HePTP phosphatase activity, OD absorbance; inhibition, % at 20 µM; Tyrosine-protein phosphatase non-receptor type 7 (Homo sapiens), P35236; in the data active means inhibition above about 50%;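 further: plate controls were vehicle for no effect and reference inhibitor for full effect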
# PLAP act: PLAP enzyme activators, biochemical, luminescence, HTS; Alkaline phosphatase, placental type (Homo sapiens), P05187; purified PLAP enzyme, luminescent substrate read-out; hits give high values; activation fold at 20 µM; actives 1.2% (n = 96,000); AID 696, 2007; in the data active means activation fold above about 2
# Target sequence (P05187 whole entry, looked up): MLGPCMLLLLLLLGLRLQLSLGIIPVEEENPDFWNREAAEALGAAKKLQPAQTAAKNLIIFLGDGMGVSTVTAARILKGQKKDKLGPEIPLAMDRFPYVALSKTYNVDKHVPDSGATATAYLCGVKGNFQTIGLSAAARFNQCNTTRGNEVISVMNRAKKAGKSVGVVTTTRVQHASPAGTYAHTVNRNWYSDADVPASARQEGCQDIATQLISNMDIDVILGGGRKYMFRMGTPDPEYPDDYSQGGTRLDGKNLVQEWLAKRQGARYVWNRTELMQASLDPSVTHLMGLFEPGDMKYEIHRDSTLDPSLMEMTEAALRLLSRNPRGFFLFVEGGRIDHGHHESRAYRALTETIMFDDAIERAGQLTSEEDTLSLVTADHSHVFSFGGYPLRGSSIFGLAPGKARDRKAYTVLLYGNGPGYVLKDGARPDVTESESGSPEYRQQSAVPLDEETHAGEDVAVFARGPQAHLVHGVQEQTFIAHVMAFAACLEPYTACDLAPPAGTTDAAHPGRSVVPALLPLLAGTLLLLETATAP
# E coli WT exp: growth inhibitors of wild-type E. coli, primary screen, strain BW25113, expanded library, OD600. OD600 absorbance. growth inhibition, % at 100 µM. actives 0.15% (n = 98,000). AID 710, 2007;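 active means growth inhibition above about 50% at one test dose, limit read from the data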;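 further: growth measured after 20 h incubation at 37 °C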
# * hit, by the source's call; / = not tested or not shown. Only some compounds are listed: those with a hit (about 2.3% of all), similar ones and a draw of the others.
SMILES,AP ELISA ortho,tolC growth inh,HePTP inh,PLAP act,E coli WT exp
CCCn1c(=N)n(CC(=O)OCC)c2ccccc21,4.1,-8.1,7.6,1.1,4.0
O=C(O)CCCN1C(=O)/C(=C\c2ccc(-c3cccc([N+](=O)[O-])c3)o2)SC1=S,/,/,97.4*,/,/
Cc1ccccc1-c1nnc(SCc2ccccc2F)o1,9.0,64.1*,8.5,1,-9.0
COc1ccc(-c2noc(CCC(=O)N3CCN(Cc4ccccc4)CC3)n2)cc1,4.8,23.2,1.7,1.6,4.0
CC1CCN(C(=O)c2ccc(COc3ccccc3Cl)o2)CC1,12.2,86.7*,8.8,1.4,12.0
Cc1ccc(N2C(=O)c3n[nH]c(C)c3C2c2cccnc2)cc1 (centres undefined),25.5,/,9.5,2.1*,-2.0
O=C(/C=C/c1ccco1)Nc1cc(Cl)ccc1C(=O)O,/,/,102.5*,/,/
COC(=O)c1cc2oc(C)cc2n1CC(=O)N(C)c1ccccc1,13.5,2.7,6.6,0.9,4.0
Cc1ccccc1-n1c(SCc2ccccn2)nc2n[nH]c(C)c2c1=N,/,23.9,/,2.3*,2.0
Cc1ccc(C(=O)CSc2ncn[nH]2)cc1,-10.6,4.4,-0.8,2.3*,-7.0
O=C(Nc1ccccc1O)c1ccccc1O,18.4,-3.5,1.5,1.2,63.0*
COc1cccc(CNC(=O)CSCc2cnn(-c3ccccc3)c2-n2cccc2)c1OC,/,/,/,2.6*,-11.0
O=C(NC1CC2CCCC(C1)N2Cc1ccco1)NC12CC3CC(CC(C3)C1)C2 (centres undefined),10.0,-4.2,5.4,2.2*,2.0
Cc1oc(C)c2c(=O)cc(-c3ccc4c(c3)OCO4)cc(O)c12,/,/,9.7,/,/
CS(=O)(=O)c1ccc2nc(NC(=O)C3COc4ccccc4O3)sc2c1 (centres undefined),5.1,9.1,-1.7,1,-6.0
NC(=O)c1c(NC(=O)c2cccs2)sc2c1CCCCCC2,20.0,29.8,1.8,0.8,-6.0
Nc1c(C(=O)NCc2ccc(F)cc2)c2nc3ccccc3nc2n1CCCN1CCOCC1,/,/,/,2*,10.0
O=[N+]([O-])c1ccc(OCCN2CCCCC2)cc1,/,/,2.1,/,/
CCCCc1ccc(C2C(C#N)=C(N)SC(N)=C2C#N)s1,-34.2,93.0*,-8.6,1.2,15.0
COc1ccc2cc(CN(Cc3ccco3)Cc3nnnn3C3CCCCC3)c(=O)[nH]c2c1,10.3,23.2,11.3,1.5,-15.0
CCc1nnc(NC(=O)C2CCN(C(=O)NC3CCCCC3)CC2)s1,34.1*,2.0,1.7,1,2.0
CCCc1cc(=O)oc2c(CN3CCCC3)c(O)c(Cl)cc12,/,5.8,2.6,2.9*,-3.0
Cc1ccccc1NC(=S)NNC(=O)c1ccoc1C,/,/,/,2.1*,4.0
CCC1=NN2C(=N)/C(=C/c3ccc(OCc4ccc(F)cc4)cc3)C(=O)N=C2S1,/,/,-5.4,/,/
CCCCCCC1CCC(C(=O)NC(CCSC)C(=O)NC(C(=O)OC)C(C)C)CC1 (centres undefined),/,/,/,2.2*,-2.0
SMILES,AP ELISA ortho,tolC growth inh,HePTP inh,PLAP act,E coli WT exp
CCOC(=O)c1ccc(NC(=O)CN(c2cc(C)cc(C)c2)S(=O)(=O)c2ccccc2)cc1,/,/,-15.5,/,/
Cc1ccc(-c2ncnn2-c2cccc(Cl)c2C)cc1,/,/,-20.7,/,/
C=CCN1C(=O)C(Cc2ccc(C)cc2)S/C1=N\N=C\c1ccco1 (centres undefined),/,/,-7.9,/,/
COc1ccc(C(=O)N2CCN(Cc3cccnc3)CC2)cc1OC,/,/,4.1,/,/
O=C(CSc1nnc(-c2cccs2)n1Cc1ccco1)Nc1ccc2c(c1)OCO2,6.7,16.4,7.5,0.9,5.0
Cc1cccc(Nc2nc(NCc3ccco3)nc(N3CCOCC3)n2)c1,0.6,61.9*,6.3,1.2,-13.0
c1ccc(CC2CCN(Cc3nc(-c4ccccc4)no3)CC2)cc1,10.7,69.9*,5.4,0.9,2.0
COc1ccc(C)cc1NC(=O)C(=O)NCc1ccco1,/,/,11.4,/,/
O=C(O)CCN1C(=O)/C(=C/c2ccc(-c3ccc([N+](=O)[O-])cc3)o2)SC1=S,/,/,4.8,/,/
Cc1ccccc1NC1CC(C)N(C(=O)c2ccccc2)c2c(C)cccc21 (centres undefined),/,/,103.0*,/,/
CCN(CC)S(=O)(=O)c1ccc(NC(=O)c2ccccc2N(C)S(C)(=O)=O)cc1,/,/,/,2.1*,-7.0
CC(C)(C)c1cnc(NC(=O)c2ccccc2O)s1,/,/,2.6,/,/
O=C(N/N=C/c1cc(O)c(Br)cc1Br)c1cccc(F)c1,/,/,-17.2,/,/
COc1ccc(NC2=C(Cl)C(=O)N(c3ccc(C)cc3C)C2=O)cc1,/,/,-13.6,/,/
CC1=CC(C)(C)N2C(=O)C3(C(C#N)=C(N)Oc4cc(O)ccc43)c3cccc1c32 (centres undefined),-10.6,99.8*,0.4,1.5,13.0
O=C1NC(Nc2nccs2)(C(F)(F)F)C(=O)N1CCc1ccccc1 (centres undefined),-14.1,24.3,-5.8,2*,4.0
CCCCOc1ccc(N/C(N)=N/c2nc(C(F)(F)F)cc(=O)[nH]2)cc1,/,/,4.1,/,/
O=[N+]([O-])c1ccc2nc3c4ccccc4n(CCCN4CCOCC4)c3cc2c1,/,/,-15.8,/,/
O=C(Nc1nnc(C2CC2)s1)c1cc(-c2ccccc2)nn1-c1ccccc1,5.4,66.6*,4.2,1.9,-11.0
Cc1ccccc1C1=N/C(=C\c2ccc(Br)o2)C(=O)O1,/,/,59.5*,/,/
CCN(C(=O)c1cc2cc3ccc(C)cc3nc2o1)c1ccc(OC)cc1,-15.7,72.1*,-3.4,1.5,-15.0
CC1=C(C#N)C(=O)NC(=O)/C1=C\c1ccc(-c2ccc(Cl)c(Cl)c2)o1,/,/,67.2*,/,/
O=C(O)CCC(=O)Nc1nnc(C(F)(F)F)s1,-12.4,4.4,-4.7,1,5.0
COc1ccc2cc3cc(C(=O)NC(C)C)oc3nc2c1,/,/,/,0.9,-5.0
CCc1ccccc1NC(=O)CC1S\C(=N/N=C(C)/C=C/c2ccc(OC)cc2)NC1=O (centres undefined),/,/,-0.2,/,/
SMILES,AP ELISA ortho,tolC growth inh,HePTP inh,PLAP act,E coli WT exp
Cc1cc2nc(C3CCN(Cc4nnnn4Cc4ccccc4)CC3)[nH]c2cc1C,/,/,/,2.4*,-7.0
CCCOC(=O)c1ccc(NC(=O)OC)cc1,/,/,1.5,/,/
Cc1occc1C(=O)NNC(=S)Nc1ccccc1,/,/,/,1.9,2.0
O=C(CCCN1C(=O)/C(=C\c2ccc(F)cc2)SC1=S)Nc1cc([N+](=O)[O-])ccc1O,/,/,-22.1,/,/
O=C(Nc1ccc(S(=O)(=O)N2CCCc3ccccc32)cc1)C1CCCO1 (centres undefined),19.2,67.6*,9.2,1.5,-11.0
COc1c(C)cc(Br)cc1C(=O)Nc1cccc(NC(=O)c2ccco2)c1,-4.2,74.2*,8.9,0.9,-19.0
CC(C)OC(=O)C(C(=O)C(F)(F)F)c1cc(NS(=O)(=O)c2ccc(Cl)cc2)ccc1O (centres undefined),/,/,-4.3,/,/
Cc1ccc(OCC(=O)NC23CC4CC(CC(C4)C2)C3)c(Br)c1,/,/,-1.3,/,/
